Assay outcomes (PubChem BioAssay)
Hits are enriched below; roughly 2% of the tested compounds scored in any of these assays.
NTR1 agonist = NTR1 (human) agonism; NTR1-U2OS beta-arrestin-GFP spot imaging, agonist mode; activation, % at 20 µM; 330,000 tested, 0.17% active; AID 493036;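 active = activation at or above 40% of the spot to cytoplasm intensity ratio, with at least 20 cells analyzed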
H9c2 TAG inh = inhibitors of triacylglycerol accumulation. H9c2 cells, Nile Red lipid (TAG) fluorescence; cells loaded with 200 µM oleic acid. inhibition, % at 12.5 µM. 230,000 tested, 0.66% active;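 active = pattern-corrected inhibition of lipid staining of at least 50% with the nuclear-stain viability signal not falling by more than 50%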
GRK2 inh = blocks RNA aptamer binding to human GRK2 | P25098 | bead flow cytometry, FAM-aptamer displacement from GRK2 | inhibition of aptamer binding, % at 10 µM | 330,000 tested, 0.59% active | AID 488847;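 active = inhibition of aptamer binding above 40%, roughly 3 SD of noise, on plates passing a quality check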;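 note: median bead fluorescence of bound FAM aptamer so fluorescent compounds give negative values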
Beta2AR agonist = activates human beta-2 adrenergic receptor causing internalization; P07550; Am2.2-beta2AR cells, FAP receptor internalization, flow cytometry; response, % (test concentration not listed); 340,000 tested, 0.43% active; AID 504454;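 active = response above a set limit, near 3 SD of response in nonfluorescent compounds, cut at about 42% in these data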
Target sequence (P07550 whole entry, looked up): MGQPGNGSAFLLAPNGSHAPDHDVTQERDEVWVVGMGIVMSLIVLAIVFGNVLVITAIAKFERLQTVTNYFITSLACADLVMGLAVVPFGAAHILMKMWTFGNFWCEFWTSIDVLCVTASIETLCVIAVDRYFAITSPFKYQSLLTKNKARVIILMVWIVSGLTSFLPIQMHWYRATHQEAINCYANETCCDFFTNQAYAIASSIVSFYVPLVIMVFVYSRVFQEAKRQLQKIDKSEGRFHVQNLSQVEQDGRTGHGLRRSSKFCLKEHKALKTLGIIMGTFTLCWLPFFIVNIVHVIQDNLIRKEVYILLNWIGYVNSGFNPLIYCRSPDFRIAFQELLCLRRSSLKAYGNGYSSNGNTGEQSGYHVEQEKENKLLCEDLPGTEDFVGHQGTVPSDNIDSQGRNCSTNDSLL
Hep lipid drop = hepatic lipid droplet formation modulation | AML12 mouse hepatocytes, oleate lipid droplets, BODIPY imaging | inhibition, % at 6.5 µM | 240,000 tested, 0.4% active;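 active = lipid droplet intensity inhibited by at least 50%, with more than 500 cells counted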
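Test system: AML12 mouse liver cells; schedule: overnight exposure; technique: high-content imaging of BODIPY-stained droplets and DAPI nuclei; read-out: % inhibition of corrected integrated BODIPY droplet signal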
Arrestin-AP2 inh = blocks beta-arrestin peptide binding to AP2 adaptin. AID 504490. FITC-arrestin peptide / GST-AP2 beads, flow cytometry; AP2 beta2 appendage carries R879A mutation. 340,000 tested, 0.31% active. inhibition, % at 10 µM;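 active = inhibition above a set limit, near 3 SD of compounds lacking own fluorescence, cut at about 54% in these data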
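System: GST-AP2 R879A glutathione beads. Medium: PBS with 0.05% Tween 20 and 0.1% BSA. Also added: FITC-arrestin peptide, 50 nM. Incubation: 12 min plus 1 h, RT. Measured by: high-throughput flow cytometry of beads, ex 488, em 535 nm. Evaluation: percent drop in bead-associated FITC signal.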
TAG conf = confirmation of triacylglycerol accumulation inhibitors; shares compounds with H9c2 TAG inh; H9c2 lipid accumulation, Nile Red fluorescence; cells loaded with 200 µM oleic acid; inhibition, % at 12.5 µM; 990 tested, 71% active; AID 651629;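 active = mean inhibition across replicates of 40% or more; inactive = mean inhibition below 40%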
Of the large screens only hits and unclear results are named; the others gave an inactive call (follow-up assays come after a bar, where shown); ! = not active in a repeat.

COCCn1c(N)c(N(Cc2ccccc2)C(=O)c2cc3ccccc3o2)c(=O)[nH]c1=O	none
CCCCCCSc1cc(-c2nc3ccc(Cl)cn3c2NC2CCCCC2)ccc1OC	H9c2 TAG inh 65.9 (no result: Hep lipid drop) | TAG conf 44.0
COc1ccc2[nH]c3c(c2c1)CCN1C(=O)C(CC(=O)NCC24CC5CC(CC(C5)C2)C4)C[C@H](C(=O)N(C(C)C)C(C)C)[C@@]31C (some centres not stated)	H9c2 TAG inh 50.8 (no result: Hep lipid drop) | TAG conf 58.6
COC(=O)Nc1nc2ccc(C(=O)c3cccs3)cc2[nH]1	none (no result: Hep lipid drop)
CC(C)CN(C#N)c1nc(N2CCOCC2)nc(N2CCOCC2)n1	H9c2 TAG inh 62 (no result: Hep lipid drop) | TAG conf 45
COc1cc(C(=O)NCCCCc2ccccc2)cc(OC)c1OC	none
COc1ccc(C(=O)c2ccc(Cl)cc2)c(OC)c1OC	none (no result: NTR1 agonist, GRK2 inh, Hep lipid drop)
CCNc1nc(NCC)n2c(SCC(=O)Nc3ccc(F)cc3)nnc2n1	none (no result: Hep lipid drop)
Cc1cc(N/N=C/c2cccc([N+](=O)[O-])c2)nc(-n2nc(C)cc2C)n1	H9c2 TAG inh 71 | TAG conf inactive
O=C(CSc1nc2ccc(Nc3nc(N4CCOCC4)nc(N4CCOCC4)n3)cc2s1)Nc1ccccc1Cl	H9c2 TAG inh 62 | TAG conf 67
CN(C#N)c1nc(N2CCOCC2)nc(N2CCOCC2)n1	none (no result: Hep lipid drop)
CC(C)CN(C(=O)CCNC(=O)c1ccccc1Cl)C1CCS(=O)(=O)C1 (configuration not stated)	none (no result: Hep lipid drop)
Cc1cc(N/N=C/c2cccc(Cl)c2)nc(-n2nc(C)cc2C)n1	H9c2 TAG inh 53 | TAG conf 41
Cn1nnnc1Sc1ncnc2scc(-c3ccc(F)cc3)c12	none
c1ccc2c(c1)NC(c1ccncc1)n1c-2nc2ccccc21 (configuration not stated)	H9c2 TAG inh 53 | TAG conf inactive
O=C(O)C(=Cc1ccccc1[N+](=O)[O-])c1ccc2c(c1)OCO2	none (no result: NTR1 agonist, GRK2 inh, Beta2AR agonist, Hep lipid drop, Arrestin-AP2 inh)
COc1ccc(CNC(=O)C/C(C)=N/NC(=O)c2cnccn2)cc1	none
Nc1ccc2ccccc2c1N=Nc1ccccc1	H9c2 TAG inh 56 (no result: NTR1 agonist, GRK2 inh, Hep lipid drop) | TAG conf 53
O=C(CN1CCN(c2ccc(Cl)cc2[N+](=O)[O-])CC1)N1CCOCC1	none
C/C(CC(=O)Nc1ccc(Cl)c(Cl)c1)=N\NC(=O)Cc1ccccc1	none (no result: H9c2 TAG inh)
COc1cc(OC)cc(C(=O)N2CC(=O)Nc3ccccc32)c1	H9c2 TAG inh 58 | TAG conf 63
CC(C)CNS(=O)(=O)c1ccc(CCC(=O)Nc2cc(Cl)ccc2Oc2ccccc2)cc1	H9c2 TAG inh 55 | TAG conf inactive
O=C1OC(COCC#Cc2ccccc2)CN1c1ccccc1 (configuration not stated)	none (no result: NTR1 agonist, GRK2 inh, Beta2AR agonist, Hep lipid drop, Arrestin-AP2 inh)
CC(=O)c1ccc(OC(C)C(=O)OCC(=O)NCCc2ccccc2)cc1 (configuration not stated)	none (no result: Hep lipid drop)
COc1ccc(Nc2nc3cc(-c4sccc4C)sc3c(=O)n2C)cc1OC	H9c2 TAG inh 57 (no result: NTR1 agonist, GRK2 inh, Beta2AR agonist, Hep lipid drop, Arrestin-AP2 inh) | TAG conf 71
COc1ccc(C(CC(=O)N2CCCC2)c2c(OC)cc(OC)c3c(-c4ccccc4)cc(=O)oc23)cc1 (configuration not stated)	none
Cc1ccc2c(c1)C1CN(C)CCC1N2C(=O)c1ccccc1NS(=O)(=O)c1ccc(F)cc1 (configuration not stated)	none (no result: H9c2 TAG inh)
CCOC(=O)Nc1ccc(C)cc1C	none
O=C1NC(Cc2ccc(O)cc2)c2nc3ccc(F)cc3c(=O)n2-c2cc3ccccc3cc21 (configuration not stated)	H9c2 TAG inh 78 (no result: NTR1 agonist, GRK2 inh, Beta2AR agonist, Hep lipid drop, Arrestin-AP2 inh) | TAG conf 67
O=c1cc(-c2cccc(Cl)c2)oc2cccc(O)c12	H9c2 TAG inh 92 | TAG conf inactive
Cc1onc(-c2ccccc2)c1C(=O)NCC(=O)Nc1cc(Cl)ccc1Cl	none (no result: Hep lipid drop)
O=C(N/N=C/c1cn(-c2ccccc2)nc1-c1cc2ccccc2o1)c1c[nH]c2ccccc12	H9c2 TAG inh 58.8, Hep lipid drop 52.1 | TAG conf 59.9
NS(=O)(=O)c1ccc(CCNC(=O)CSc2nc3ccsc3c(=O)n2Cc2ccccn2)cc1	none (no result: NTR1 agonist, GRK2 inh, Beta2AR agonist, Hep lipid drop, Arrestin-AP2 inh)
O=C(Nc1cccc(-c2csc(Nc3ccc(Cl)cc3)n2)c1)c1cccc(C(F)(F)F)c1	H9c2 TAG inh 54 | TAG conf 65
CCn1cc(C(=O)NCCCN2CCCC(C)C2)c(=O)c2cc(S(=O)(=O)N(C)C3CCCCC3)ccc21 (configuration not stated)	none (no result: H9c2 TAG inh)
COc1ccc(C2NCCc3c2[nH]c2ccccc32)cc1CSc1nc2ccccc2s1 (configuration not stated)	H9c2 TAG inh 56.9 (no result: NTR1 agonist) | TAG conf 51.0
O=C(CC1C[C@H](C(=O)N2CCOCC2)[C@@]2(CCC3CCCC3)c3[nH]c4ccccc4c3CCN2C1=O)NCC12CC3CC(CC(C3)C1)C2 (some centres not stated)	H9c2 TAG inh 61 (no result: Hep lipid drop) | TAG conf 56
CCc1ccc(-c2cc(C(=O)N/N=C/c3ccco3)[nH]n2)cc1	none
COc1ccc(C(=O)NCCCOC(C)C)cc1OC1CCN(C(C)=O)CC1	none (no result: H9c2 TAG inh)
COc1cc(NC(=O)c2csc(N)n2)cc(C(=O)Nc2cccc(C(F)(F)F)c2)c1	H9c2 TAG inh 59! | TAG conf 50
O=c1c2c3nc4ccccc4nc3n(/N=C/c3ccccn3)c2ncn1-c1ccccc1	H9c2 TAG inh 71.8 | TAG conf 70.6
CCOc1ccc(OCC)c(NC(=O)CCNS(=O)(=O)c2cc(Br)cnc2N)c1	none (no result: H9c2 TAG inh)
Nc1c(Cl)cc(-c2csc(N3CCCC3c3nc4cc(Cl)c(N5CCCCC5)cc4n3CCOCCO)n2)cc1Cl (configuration not stated)	H9c2 TAG inh 75.0 (no result: Hep lipid drop) | TAG conf 80.8
Cc1ccc(-c2noc(C3CCCN(S(=O)(=O)c4ccc5ccccc5c4)C3)n2)o1 (configuration not stated)	none (no result: H9c2 TAG inh)
CCOc1cc2c(cc1O)CCC1C2CCC2(C)C(O)CCC12 (configuration not stated)	H9c2 TAG inh 73 (no result: NTR1 agonist, GRK2 inh, Hep lipid drop) | TAG conf 57
Cc1ccc2nc3n(c(=O)c2c1)-c1cc2ccccc2cc1C(=O)NC3Cc1ccc(O)cc1 (configuration not stated)	H9c2 TAG inh 64 (no result: NTR1 agonist, GRK2 inh, Beta2AR agonist, Hep lipid drop, Arrestin-AP2 inh) | TAG conf 57
COC(=O)C1=C(c2ccc(OC)cc2)OC(=O)C1(C)C	H9c2 TAG inh 60.5 (no result: Hep lipid drop) | TAG conf inactive
